Screens from PubChem BioAssay.
Shown are actives, neighbours in structure and some others; about 2% of the full set was active somewhere.
Rpn11 inh – Rpn11 (human) deubiquitinase inhibition; human 26S proteasome, Ub4-pepOG fluorescence polarization; 20S core pre-blocked with epoxomicin; inhibition, % at 20 µM; hit rate 0.59% among 360,000;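 active = inhibition at 20 µM, scaled to each plate's controls, above about 33%, limit read from the data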
Target sequence (O00487 whole entry, looked up): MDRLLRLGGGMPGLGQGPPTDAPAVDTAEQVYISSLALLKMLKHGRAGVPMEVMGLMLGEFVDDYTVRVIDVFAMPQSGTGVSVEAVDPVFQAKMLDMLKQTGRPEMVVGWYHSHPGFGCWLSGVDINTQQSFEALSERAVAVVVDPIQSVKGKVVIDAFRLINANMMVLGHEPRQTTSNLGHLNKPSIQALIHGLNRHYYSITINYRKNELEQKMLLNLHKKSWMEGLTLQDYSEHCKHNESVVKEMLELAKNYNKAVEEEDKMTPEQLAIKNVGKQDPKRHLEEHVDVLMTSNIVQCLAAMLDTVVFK
STEP block – inhibitors of human striatal-enriched phosphatase STEP | recombinant STEP, OMFP fluorogenic substrate, fluorescence | inhibition, % at 20 µM | hit rate 0.25% among 360,000 | AID 588621;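 active = inhibition at 20 µM, scaled per plate between control wells, above about 37%, limit read from the data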;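 also: 0% = DMSO with enzyme and substrate and 100% = substrate only without enzyme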
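material = STEP tyrosine phosphatase | reagent = fluorogenic phosphatase substrate OMFP at 25 µM final | doses = single compound dose of 20 µM, 1% DMSO final | schedule = 20 min reaction, room temperature, in the dark | measured by = fluorescence, 480/540 nm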
LMPTP inh – blocks human LMPTP phosphatase; hit rate 0.22% among 360,000; AID 651560; recombinant LMPTP-A, OMFP fluorogenic substrate, fluorescence intensity; inhibition, % at 20 µM; P24666;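 active = compounds that cut the enzyme signal by at least half of the control window in the single-dose screen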;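 also: plate controls were DMSO wells with enzyme plus substrate for no effect and substrate without enzyme for full effect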
Target sequence (P24666 whole entry, looked up): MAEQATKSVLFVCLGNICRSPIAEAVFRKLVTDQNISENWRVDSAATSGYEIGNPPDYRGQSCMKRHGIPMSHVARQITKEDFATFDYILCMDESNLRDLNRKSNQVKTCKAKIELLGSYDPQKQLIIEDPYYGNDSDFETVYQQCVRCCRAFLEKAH
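Buffer or medium: Bis-Tris pH 6.0, DTT, detergent; Assay system: LMPTP-A enzyme; Quantity: 0.625 nM enzyme; Detection: endpoint fluorescence intensity; Times: 50 min dark incubation at room temperature; Controls: substrate-only low control, DMSO enzyme-plus-substrate high control; Doses: single 20 µM dose; Read-out: percent inhibition versus substrate-only and uninhibited controls; Reagent: 400 µM OMFP.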
DNMT1 inh – blocks human DNA methyltransferase DNMT1. P26358. DNMT1 molecular beacon, Hinp1I cleavage, fluorescence. inhibition (reported as % activation of signal), % at 10 µM. hit rate 0.83% among 360,000; in the data active = inhibition above about 50%
Scp-1 inhibitor – blocks human Scp-1 phosphatase activity; hit rate 0.88% among 340,000; Q9GZU7; Recombinant Scp1, phosphopeptide, malachite green phosphate absorbance; inhibition, % at 20 µM;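 active = inhibition above about 50% at 20 µM, limit read from the data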;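 also: plate controls were DMSO wells with enzyme for no effect and wells lacking enzyme for full effect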
Target sequence (Q9GZU7 76-261 limits assumed): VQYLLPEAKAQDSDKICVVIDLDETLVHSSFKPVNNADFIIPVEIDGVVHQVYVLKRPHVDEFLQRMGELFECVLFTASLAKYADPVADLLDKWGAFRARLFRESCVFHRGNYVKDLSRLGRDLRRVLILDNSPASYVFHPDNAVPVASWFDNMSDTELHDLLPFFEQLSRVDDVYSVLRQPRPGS
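Test system: SCP-1 catalytic domain; Buffer or medium: Acidic Tris acetate buffer with magnesium and detergent; Also added: Phosphorylated 17-residue peptide substrate; Compound: single 20 µM dose, 1% DMSO; Schedule: enzyme reaction 45 min at room temperature, colour 5 min, stabilisation 30 min; Signal: Phosphate-binding colour reagent, absorbance read at 630 nm.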
DNMT1 interf DR – beacon fluorescence artifact, dose response counter-screen; AID 602382; IC50, µM; 200 tested, under 10 active; shares compounds with DNMT1 inh; molecular beacon fluorescence, spectral interference counter-screen; call rule not given here
DNMT1 confirm – confirmation of human DNMT1 inhibitors | DNMT1 molecular beacon HinP1I cleavage, fluorescence | inhibition, % at 10 µM | hit rate 8% among 2,300 | shares compounds with DNMT1 inh;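 active = average inhibition of at least 30% in the single-concentration confirmation test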
DNMT1 interf – beacon fluorescence artifact counter-screen; shares compounds with DNMT1 inh; DNMT1 molecular beacon spectral interference counterscreen, fluorescence 485/520; activation (fluorescence interference), % at 10 µM; hit rate 1% among 2,300; AID 602387;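 active = activation of at least 30% at 10 µM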;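 also: DNMT1 catalytic domain with a HinP1I cleavage step and a FAM/dabcyl DNA beacon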
Active calls of the source: *; x = not tested or not shown.

SMILES	Rpn11 inh	STEP block	LMPTP inh	DNMT1 inh	Scp-1 inhibitor	DNMT1 confirm	DNMT1 interf	others
COc1cc(N=c2ssnc2Cl)cc(OC)c1	-2.6	5.7	39.6	-5.2	-4.7	x	x
CC(=O)Nc1cc2nc(C)n(Cc3ccc([N+](=O)[O-])cc3)c2nc1C	2.3	-1.4	-0.1	1.7	-13.9	x	x
C/C=C(/C)C(=O)Nc1cccc(C2=NOC3(C2)C[C@@H](C(N)=O)N(C(=O)CC(c2ccccc2)c2ccccc2)C3)c1 (stereo partly specified)	0.2	1.2	0.7	-13.7	-0.2	x	x
CCNc1ccc(Br)cc(C(=O)/C=C/c2ccc(Cl)cc2Cl)c1=O	24.5	11.3	16.9	70.1*	-2.2	2.5	5.3
Cc1nn(CCc2nc(-c3ccco3)cs2)c2[nH]c(=O)cc(C(F)(F)F)c12	7.5	7.5	2.1	60.6*	19.6	0.2	-1.8
Cc1nnc(SCC(=O)N2CCN(C(=O)c3ccco3)CC2)n1-c1ccccc1	-0.3	3.4	0.4	1.2	12.3	x	x
O=C(O)c1ccccc1/C=N/NC(=O)c1cc(-c2ccco2)nc2ccccc12	8.4	5.2	32.9	90.7*	77.2*	38.3*	-1.1	DNMT1 interf DR=>99
COCCNC(=S)N/N=C(\C)c1ccc(OC(F)F)cc1	-2.8	1.1	-0.2	61.7*	-10.6	-0.1	3.2
O=C(O)CN1C(=O)/C(=C/c2ccc(SCc3ccccc3)o2)SC1=S	x	12.0	8.7	76.0*	58.8*	20.1	8.1
CCCCn1c(NS(=O)(=O)c2ccc(C)cc2)c(S(=O)(=O)c2ccccc2)c2nc3ccccc3nc21	22.4	3.0	25.2	54.9*	-16.6	1.6	-5.7
CCCn1ncc(CN2CCCC(C(=O)c3cccc(OC(C)C)c3)C2)c1C (stereo unspecified)	-6.8	-6.2	-1.3	-3.6	-4.3	x	x
CCOC(=O)C1=C[C@@H](CC)N(S(=O)(=O)c2ccc(C)cc2)[C@H]1c1cccs1	11.7	3.3	2.0	-4.5	x	x	x
COc1ccc2c(C)cc(SCC(=O)Nc3cc(C(N)=O)cc(C(N)=O)c3)nc2c1	16.8	19.8	0.1	-2.4	49.9	x	x
CCn1c(SCC(=O)N/N=C/C=C/c2ccco2)nnc1-c1ccccc1	4.4	0.0	-1.1	11.4	23.7	x	x
Cc1ccc(-c2nc3cccnc3o2)cc1NC(=O)COc1ccc(Cl)cc1C	-2.5	5.4	1.8	73.2*	2.8	1.7	-7.1
O=C(O)C1CCN(c2ncccn2)CC1	8.0	-3.1	0.1	81.1*	3.6	1.8	2.2
CCOc1ncccc1C(=O)Nc1cc2c(cc1Br)OCCO2	3.2	1.9	2.5	-3.7	-8.6	x	x
Nc1ccc2c(c1)[nH]c(=O)c1ccccc12	-4.5	1.8	-0.2	80.0*	-0.3	5.6	1.2
O=C(CSc1ccc2ccccc2n1)Nc1nsc(-c2ccc(Cl)cc2)n1	14.0	13.7	55.9*	76.6*	0.1	1.1	-2.9
Cc1ccc(C(=O)N/N=C\c2cccc(OC(=O)c3cccc(F)c3)c2)cn1	1.3	3.3	0.5	-1.2	-7.4	x	x
CC1=NN2C(=N)/C(=C\c3ccc(SCc4ccccc4)o3)C(=O)N=C2S1	-2.0	4.9	3.4	64.0*	19.7	2.7	2.0
Cc1ccc(NC(=O)CC2C(=O)N(Cc3ccccc3)C(=S)N2NC(=O)c2ccccc2)c(C)c1 (stereo unspecified)	-6.6	0.1	2.2	80.7*	2.7	5.7	10.5
O=C1CN(c2nc(-c3ccccc3)c3ccccc3n2)c2ccccc2N1	12.4	-2.0	0.2	60.6*	2.4	1.7	6.5
O=C1NC(=S)S/C1=C\c1coc2ccc(O)cc2c1=O	-1.1	67.5*	3.2	80.9*	4.5	0.5	0.7
CCN(CC)C(=O)COC(=O)c1cc(-c2ccco2)nc2ccccc12	-16.9	0.7	30.6	72.7*	82.1*	6.9	0.3
SMILES	Rpn11 inh	STEP block	LMPTP inh	DNMT1 inh	Scp-1 inhibitor	DNMT1 confirm	DNMT1 interf	others
O=C1/C(=C\c2ccc(-c3ccccc3[N+](=O)[O-])o2)C(c2ccccc2)=NN1c1ccccc1	3.3	0.2	3.2	62.8*	-19.9	13.9	1.0
CC(C)C[C@H]1CN(CCCC[C@@H]2CNC(=O)C(=O)N2CC2CCCCC2)C(=O)C(=O)N1Cc1ccccc1	x	x	-0.9	x	x	x	x
Cc1nnn(-c2nonc2N)c1C(=O)N/N=C/c1cccc2ccccc12	7.3	4.8	2.2	59.7*	-6.9	5.6	2.2
Cc1cccc(NC(=O)/C(=C\c2ccc([N+](=O)[O-])o2)NC(=O)c2ccc(Cl)cc2)c1	2.5	6.7	8.8	85.3*	45.1	-1.1	2.8
Cc1cc(NC(=O)CSc2nc3cc(Cl)ccc3s2)no1	-10.2	-3.0	-2.3	11.7	14.1	x	x
CCc1nnc(NC(=O)c2oc3cc(C)c(C)cc3c2C)s1	0.0	1.4	-1.1	52.6*	-2.0	0.9	-1.1
Cc1ccc(C(=O)Nc2ccc(S(=O)(=O)N3CCN(C)CC3)cc2)cc1	-2.8	0.4	-0.5	67.2*	-12.1	4.6	4.1
O=C(O)c1cc(O)c2c(c1)C(=O)c1cccc(O)c1C2=O	-57.5	12.6	10.1	69.4*	64.6*	8.6	1.1
O=C(COC(=O)Cc1ccc(F)cc1)NCc1ccco1	-4.7	-3.0	-0.3	14.7	19.4	x	x
CN(C)S(=O)(=O)c1cccc(-c2nn(-c3ccccc3)cc2/C=C(\C#N)c2nc3ccccc3[nH]2)c1	35.3	0.2	0.6	-5.0	-1.9	x	x
COc1ccc(NC(=O)c2noc3c2CCC3)cc1	-46.3	7.1	6.9	107.5*	82.8*	4.7	0.2
CCO[C@H]1OC(C(=O)N2CCN(C)CC2)=C[C@@H](C)[C@@H]1CCCO	2.7	-2.2	-1.9	3.3	1.7	x	x
Oc1ccc(-c2csc(Nc3ccccn3)n2)cc1O	-2.8	2.5	8.1	-4.3	18.9	x	x
O=C1C(=O)c2c(ccc3ccccc23)-c2ccccc21	-7.2	15.9	43.2	108.1*	101.4*	28.2	-9.8	DNMT1 interf DR=>99
NS(=O)(=O)c1ccc(CCNc2nc3c(-c4cccc(F)c4)nnn3c3ccccc23)cc1	27.7	4.7	27.3	72.2*	-13.8	7.3	-2.2
O=C(CSc1nnc(SCc2ccccc2)s1)N/N=C/C=C/c1ccco1	x	4.0	37.4	97.9*	83.5*	12.9	0.7
CN1CCN(CCCNC(=O)c2ccc(Cn3c(=S)[nH]c4ccc(Br)cc4c3=O)cc2)CC1	-5.3	9.2	-5.6	-1.4	-6.2	x	x
CC(=O)Nc1ccc(NC(=O)CCCc2c[nH]c3ccccc23)cc1	-2.4	-0.2	-0.3	-5.4	-2.7	x	x
NS(=O)(=O)c1ccc(N/N=C/c2ccc(O)cc2O)c([N+](=O)[O-])c1	-20.9	-3.7	2.5	-13.2	-2.5	x	x
